Assay [1] addresses 5-hydroxytryptamine receptor 1D (Homo sapiens) (UniProt P28221). Description: (§1) Intrinsic activity against 5-hydroxytryptamine 1 receptor using rabbit saphenous vein assay. The format is tissue-based. Particulars: Oryctolagus cuniculus, target entry is the homologue from another species. In short, it runs like this: (§2)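 Male New Zealand White rabbit saphenous vein rings (4–5 mm) in Krebs–Henseleit at 37 °C, pH 7.4, gassed with 95% O₂:5% CO₂, under 2 g passive force. Tissues got 30 min pargyline (500 μM) and phenoxybenzamine (0.3 μM), then were washed and checked with 1 μM 5-HT. A cumulative 5-HT curve was followed 60 min later by a test agonist curve. Potency is p[A₅₀]; α is test max/5-HT max; n ≥ 3.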

For assay [2], the species on record is Oryctolagus cuniculus. The assay is described as §1. The format is tissue-based. In outline:
as §2

The species named for assay [3] is Oryctolagus cuniculus. The assay is described as follows: Binding affinity against 5-hydroxytryptamine 4 receptor using rabbit saphenous vein assay. The format is tissue-based.
Assay [4] concerns the target T1, 5-hydroxytryptamine receptor 1A (Homo sapiens) (UniProt P08908).
T1 sequence (whole entry): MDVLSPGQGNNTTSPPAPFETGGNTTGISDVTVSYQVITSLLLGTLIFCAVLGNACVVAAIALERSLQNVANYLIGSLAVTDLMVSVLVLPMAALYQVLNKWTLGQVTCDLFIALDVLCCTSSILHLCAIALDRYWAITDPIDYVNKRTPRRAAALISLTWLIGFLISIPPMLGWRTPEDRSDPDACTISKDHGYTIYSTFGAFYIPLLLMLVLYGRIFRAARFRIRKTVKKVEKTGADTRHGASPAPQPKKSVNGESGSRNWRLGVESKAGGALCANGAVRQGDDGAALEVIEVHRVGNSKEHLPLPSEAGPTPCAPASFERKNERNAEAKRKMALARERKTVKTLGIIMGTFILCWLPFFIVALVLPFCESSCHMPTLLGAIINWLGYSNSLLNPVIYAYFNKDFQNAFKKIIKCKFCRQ
The assay is described as follows: Binding affinity against 5-hydroxytryptamine 1 receptor using rabbit jugular vein assay in the presence of endothelium. Particulars: Oryctolagus cuniculus; target entry is the homologue from another species.

In assay [5] the target is T2, Adrenergic receptor alpha-2 (Rattus norvegicus, UniProt P22086+P19328+P22909).
T2 sequence (P22086 whole entry): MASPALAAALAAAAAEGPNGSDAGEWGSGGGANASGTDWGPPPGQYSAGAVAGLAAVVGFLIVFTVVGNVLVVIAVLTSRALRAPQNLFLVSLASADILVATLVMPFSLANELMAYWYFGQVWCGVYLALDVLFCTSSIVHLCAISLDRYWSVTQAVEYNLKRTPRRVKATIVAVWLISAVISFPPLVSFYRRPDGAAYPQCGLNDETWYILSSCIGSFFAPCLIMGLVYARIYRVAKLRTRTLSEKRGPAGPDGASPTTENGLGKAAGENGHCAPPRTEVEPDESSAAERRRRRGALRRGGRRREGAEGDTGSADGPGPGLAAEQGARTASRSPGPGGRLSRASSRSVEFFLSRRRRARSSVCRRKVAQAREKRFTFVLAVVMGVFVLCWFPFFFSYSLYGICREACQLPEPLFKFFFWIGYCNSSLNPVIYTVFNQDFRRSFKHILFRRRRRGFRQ
T2 sequence (P19328 whole entry): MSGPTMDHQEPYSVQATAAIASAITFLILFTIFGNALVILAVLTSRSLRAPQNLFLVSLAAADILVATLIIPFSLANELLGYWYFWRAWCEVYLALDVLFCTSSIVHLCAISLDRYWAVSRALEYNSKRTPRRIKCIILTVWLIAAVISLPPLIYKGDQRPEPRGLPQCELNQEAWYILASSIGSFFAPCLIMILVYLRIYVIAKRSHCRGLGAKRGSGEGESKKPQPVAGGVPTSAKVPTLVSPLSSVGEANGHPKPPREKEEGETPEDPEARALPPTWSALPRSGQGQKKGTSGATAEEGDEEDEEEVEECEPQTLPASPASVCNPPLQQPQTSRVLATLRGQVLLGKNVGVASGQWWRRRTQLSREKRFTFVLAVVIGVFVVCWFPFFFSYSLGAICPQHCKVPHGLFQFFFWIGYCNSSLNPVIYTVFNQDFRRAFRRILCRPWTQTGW
T2 sequence (P22909 whole entry): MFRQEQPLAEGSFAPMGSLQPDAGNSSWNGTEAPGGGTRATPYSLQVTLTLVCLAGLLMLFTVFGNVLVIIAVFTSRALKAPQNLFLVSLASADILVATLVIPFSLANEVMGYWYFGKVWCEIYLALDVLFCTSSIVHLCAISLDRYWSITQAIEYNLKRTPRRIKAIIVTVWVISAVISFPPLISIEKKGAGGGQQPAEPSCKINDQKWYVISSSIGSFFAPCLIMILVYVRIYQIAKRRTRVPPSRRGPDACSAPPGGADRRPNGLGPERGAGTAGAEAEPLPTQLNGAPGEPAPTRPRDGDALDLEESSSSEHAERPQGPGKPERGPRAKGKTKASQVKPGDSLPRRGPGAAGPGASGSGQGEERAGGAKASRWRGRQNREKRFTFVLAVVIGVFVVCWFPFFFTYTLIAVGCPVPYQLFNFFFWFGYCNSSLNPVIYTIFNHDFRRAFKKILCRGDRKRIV
Description: Binding affinity against Alpha-2 adrenergic receptor in rat cortex using [3H]-idazoxan as radioligand. In short, it runs like this:
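Competition binding on rat cortex with [³H]idazoxan (7 nM, about K_D) against a wide test range run in duplicate. Incubation was 30 min at 27 °C in 50 mM Tris-HCl, 5 mM CaCl₂, 0.1% ascorbate and 10 mM pargyline. Assays were ended by rapid filtration and read by scintillation. Values are pK_i or pIC₅₀, mean of n ≥ 3.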

Chain of 5-hydroxytryptamine receptor 1D (Homo sapiens) (P28221 whole entry): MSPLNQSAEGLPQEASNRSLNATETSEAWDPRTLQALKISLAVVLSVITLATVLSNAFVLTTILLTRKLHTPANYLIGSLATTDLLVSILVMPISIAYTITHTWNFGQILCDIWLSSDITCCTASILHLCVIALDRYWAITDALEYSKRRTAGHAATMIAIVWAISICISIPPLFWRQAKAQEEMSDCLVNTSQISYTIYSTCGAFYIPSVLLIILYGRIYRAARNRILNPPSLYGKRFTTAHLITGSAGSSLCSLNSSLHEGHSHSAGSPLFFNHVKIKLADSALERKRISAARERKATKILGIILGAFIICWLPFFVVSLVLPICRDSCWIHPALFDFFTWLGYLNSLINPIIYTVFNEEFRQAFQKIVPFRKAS

As a reminder, the Kd is the concentration at which binding is half-saturated. A low value points to tighter binding. Consider `CN(C)CCc1c[nH]c2ccc(C[C@H]3COC(=O)N3)cc12` [ZOLMITRIPTAN], for which the p[A50] in assay [1] is 8.7; in the assay listed under Oryctolagus cuniculus [3], 5.3; in assay [4], 6.45. The compound further gave an Intrinsic activity in the assay filed under Oryctolagus cuniculus [2] of 0.77. In assay [5], this compound had a Kd of 7 nM.

Values taken from ChEMBL document CHEMBL1128543, “Computer-aided design and synthesis of 5-substituted tryptamines and their pharmacology at the 5-HT1D receptor: discovery of compounds with potential anti-migraine properties” (J Med Chem, 1995).
